Shown are actives, neighbours in structure and some others; about 5% of the full set was active somewhere.
CHOP UPR activ: activators of apoptotic arm of unfolded protein response (CHOP). activation, % at 10 µM. hit rate 0.34% among 330,000. CHO-CHOP luciferase reporter, UPR activation, luminescence; percent of tunicamycin response over DMSO baseline;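 active means at 10 µM dose, activation of 40% or more, normalized to positive control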
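assay system = CHO CHOP reporter cells | amount = 500 CHO-CHOP cells per well | buffer or medium = F12 with 10% FBS | incubation = 16-18 h cell attachment, then 6 h compound exposure, 37 °C | detection = luminescence read with Steady-Glo | read-out = percent activation relative to tunicamycin control | controls = tunicamycin high control, DMSO low control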
Mdm2-MdmX inh: inhibitors of human Mdm2/MdmX interaction; inhibition, % at 8 µM; hit rate 3% among 330,000; O15151+Q00987; SaOS-2 split-luciferase Mdm2/MdmX complementation, luminescence;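 active means inhibition of at least 50% at 8 µM in the primary screen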
Target sequence (O15151 whole entry, looked up): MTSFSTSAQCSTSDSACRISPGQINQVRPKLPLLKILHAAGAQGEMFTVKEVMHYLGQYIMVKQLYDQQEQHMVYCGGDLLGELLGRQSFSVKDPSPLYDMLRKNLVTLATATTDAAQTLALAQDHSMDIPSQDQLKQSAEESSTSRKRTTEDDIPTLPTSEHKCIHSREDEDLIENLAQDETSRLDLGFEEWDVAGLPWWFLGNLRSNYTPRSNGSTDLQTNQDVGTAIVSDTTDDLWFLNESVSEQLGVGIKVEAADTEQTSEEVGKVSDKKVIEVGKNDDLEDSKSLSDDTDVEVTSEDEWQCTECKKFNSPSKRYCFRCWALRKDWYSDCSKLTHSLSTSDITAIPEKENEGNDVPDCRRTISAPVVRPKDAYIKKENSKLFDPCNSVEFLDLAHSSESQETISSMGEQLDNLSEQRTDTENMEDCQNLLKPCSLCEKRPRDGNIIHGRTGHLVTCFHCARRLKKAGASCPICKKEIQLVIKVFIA
Target sequence (Q00987 whole entry, looked up): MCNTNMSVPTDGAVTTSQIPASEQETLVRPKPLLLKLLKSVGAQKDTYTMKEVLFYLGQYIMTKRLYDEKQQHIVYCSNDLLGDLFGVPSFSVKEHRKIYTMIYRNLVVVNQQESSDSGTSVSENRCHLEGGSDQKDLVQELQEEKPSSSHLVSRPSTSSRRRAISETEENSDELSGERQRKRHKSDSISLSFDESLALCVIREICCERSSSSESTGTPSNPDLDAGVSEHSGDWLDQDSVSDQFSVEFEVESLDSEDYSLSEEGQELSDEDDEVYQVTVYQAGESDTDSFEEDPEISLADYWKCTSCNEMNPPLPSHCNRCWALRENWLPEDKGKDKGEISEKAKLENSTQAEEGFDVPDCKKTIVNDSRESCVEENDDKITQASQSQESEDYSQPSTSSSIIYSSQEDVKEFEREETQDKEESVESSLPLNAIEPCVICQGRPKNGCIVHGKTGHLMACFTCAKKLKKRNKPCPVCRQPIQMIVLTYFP
Beta cell apopt: beta cell apoptosis inhibition; protection from apoptosis, % (concentration not given with the values); hit rate 0.8% among 300,000; INS-1E cytokine-induced death, ATP luminescence, 48 h; percent of positive-control rescue, neutral wells zero;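 active means Every replicate reaches about 75%, or at least half do and their mean reaches it too, limit read from the data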;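 further: higher means more ATP so stronger rescue from cytokine killing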
XBP1 UPR activ: adaptive UPR (XBP1) activation; activation, % at 20 µM; hit rate 0.33% among 330,000; CHO-XBP1 luciferase reporter, IRE1-XBP1 UPR activation, luminescence; percent of tunicamycin response, DMSO as zero;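 active means versus positive control, 20 µM dose yields 30% or more activation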
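Material: CHO cell line with stable XBP1 luciferase reporter; schedule: 16-18 h cell attachment at 37 °C, then 6 h compound exposure; signal: glow luminescence from Steady-Glo reagent; medium: serum-containing F12 medium, 10% FBS; benchmarks: tunicamycin 10 µg/mL and vehicle-only wells; read-out: percent activation relative to tunicamycin reference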
T cruzi inh: T. cruzi replication inhibition; inhibition, % (test concentration not listed); AID 1885; T. cruzi beta-gal in NIH3T3, luminescence, 90 h; hit rate 1.4% among 300,000;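 active means mean inhibition across valid replicates above about 55%, limit read from the data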;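 further: signal also drops with host cell toxicity which is not excluded here; higher percent means less beta-gal luminescence so fewer parasites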
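Test system: β-gal T. cruzi (Tulahuen C4) inside NIH/3T3 cells / Quantity: 5,000 cells/well / Measured by: luminescence from GalScreen with 0.05% NP40, read after 60 min / Medium: DMEM plus 2% FBS / Measure: parasite load inhibition, % / Reagent: Tulahuen C4 trypomastigotes, 5000/well / Schedule: co-culture of at least 90 h after 3 h attachment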
CSC inhib: cancer stem cell inhibition; cancer stem cell-like cells viability, luminescence; inhibition, % at 7.5 µM; hit rate 1.1% among 300,000; AID 2717; in the data active means inhibition above about 75%; tested in HMLE shEcad cells
A number is an active result; – = inactive; ? = inconclusive; · = not tested or not shown.

SMILES	CHOP UPR activ	Mdm2-MdmX inh	Beta cell apopt	XBP1 UPR activ	T cruzi inh	CSC inhib
N/C(Cc1ccc([N+](=O)[O-])cc1)=N\OC(=O)c1ccc(Br)cc1	–	–	–	–	–	–
CC(=O)OCCNc1cc(Sc2nc3ccccc3[nH]2)c2nonc2c1[N+](=O)[O-]	·	·	–	·	56	–
COc1cc(OC)c(NS(=O)(=O)c2c(C(=O)N3CCCCC3)c(C)n(C)c2C)cc1Cl	–	–	–	–	–	–
COc1ccc(/C=C/C(=O)NCCc2ccc(OC)c(OC)c2)cc1	–	–	–	–	–	–
O=C(Nc1cc(Sc2nc3ccccc3s2)cc([N+](=O)[O-])c1)c1ccccc1	–	–	–	–	56	–
CCCC(=O)N1CCN(c2ccc(NC(=O)c3ccc([N+](=O)[O-])o3)cc2Cl)CC1	·	·	·	·	57	·
O=C(Nc1ccc2nc(-c3ccc(Br)o3)[nH]c2c1)c1cccs1	–	–	–	–	69	–
O=C(Oc1cc(=O)oc2ccccc12)c1ccccc1	–	–	–	–	–	–
O=C(NCc1ccccc1)C(=O)NCC1OCCN1S(=O)(=O)c1ccc([N+](=O)[O-])cc1 (centres undefined)	–	–	–	–	60	–
CCn1ccnc1CN(C)C(=O)CCc1nnc(CCCc2ccccc2)o1	–	–	–	–	–	–
COc1ccc(-c2c[n+]3c(n2-c2ccccc2)SCC3)cc1	–	–	·	–	61	–
COc1ccc(C(Nc2cc(C)ccn2)c2ccc3ccc(C)nc3c2O)cc1 (centres undefined)	–	–	–	–	59	–
Clc1ccc(-c2nnc(-c3ccccc3)c(-c3ccccc3)n2)cc1	–	–	–	–	–	85.2
COc1cc2cnc(-c3ccccc3)c(-c3cccc(C(F)(F)F)c3)c2cc1OC	–	–	–	–	·	127.8
C/C(=N\NC(=O)c1ccc(C)cc1)c1c(C)[nH]n(-c2ccccc2)c1=O	–	–	91	–	–	–
CCOc1ccc(OCCOCCN2CCc3ccccc3C2)cc1	–	–	–	–	77	–
O=C(NC12CC3CC(CC(C3)C1)C2)c1ccc(-c2ccc(Cl)cc2)o1	–	–	–	–	59	–
Cc1cc2oc(=O)cc(CN3CCN(C/C=C/c4ccccc4)CC3)c2cc1O	–	–	–	–	55.0	–
COC(=O)CNC(=O)COC(=O)/C=C/c1ccccc1[N+](=O)[O-]	–	–	–	–	–	–
CC[C@]12c3[nH]c4ccc(OC)cc4c3CCN1C(=O)C(CC(=O)NCc1ccco1)C[C@@H]2C(=O)N1CCN(C(=O)c2ccco2)CC1 (some centres undefined)	–	–	·	–	·	·
COc1cc(-c2nc(CN(C)C(C)c3ccncn3)c(C)o2)ccc1F (centres undefined)	–	–	–	–	–	–
C(=C\c1nc(N2CCCCCC2)c2ccccc2n1)/c1ccccc1	–	–	109	–	–	79
CC(C)Nc1nc(NC(C)C)nc(N(C#N)CCOc2ccc(Cl)cc2Cl)n1	–	–	–	–	73	–
Cc1ccc(NC(=O)c2c(C(F)(F)F)nn(C)c2SCc2ccc(Cl)cc2)cc1C	–	–	–	–	64.7	–
Cc1cccc(OCC(=O)Nc2ccc(C(=O)NCc3cccnc3)cc2)c1	–	–	112.9	–	–	–
SMILES	CHOP UPR activ	Mdm2-MdmX inh	Beta cell apopt	XBP1 UPR activ	T cruzi inh	CSC inhib
CCOC(=O)c1c(NC(=O)COc2ncnc3ccccc23)sc(C)c1CC	–	–	–	–	–	–
COc1ccc2c(c1)Cc1sc(NC(=O)c3cccs3)nc1-2	–	–	–	–	54.7	–
CCN1CCN(C(c2ccccc2)c2sc3nc(C)nn3c2O)CC1 (centres undefined)	–	–	–	–	–	–
CC(C)CN(C(=O)COC(=O)c1ccc(Br)o1)c1c(N)n(Cc2ccccc2)c(=O)[nH]c1=O	–	–	–	–	–	–
COCCN(Cc1cc2ccc(C)cc2[nH]c1=O)S(=O)(=O)c1ccccc1	–	–	–	–	–	–
COc1cccc(N2CCN(C(=O)c3ccc(Cl)c(NC4=NC5CS(=O)(=O)CC5S4)c3)CC2)c1 (centres undefined)	–	–	–	–	–	–
CC1CCC(C(C)C)C(OC(=O)COC(=O)c2cc(O)ccc2N)C1 (centres undefined)	–	–	–	–	70.1	–
COc1ccc(CCNC(=O)c2cc(COc3c(C)cccc3C)on2)c(OC)c1	–	–	–	–	–	–
CC1C/C(=N\Nc2ccc(S(N)(=O)=O)cc2[N+](=O)[O-])CC(C)(C)C1 (centres undefined)	–	–	–	–	–	–
C[C@@]12CCC=C[C@H]1[C@H](c1ccc(F)c(/C=C/c3ccccc3)c1)N(Cc1ccccc1)C2=O	–	–	–	–	–	94.4
COc1ccc(C(=O)NNC(=O)OC(C)(C)C)cc1	–	–	–	–	–	–
CCn1c2ccccc2c2cc(/C=N/O)ccc21	–	–	–	–	–	–
CC(C)OC(=O)C(=O)NNc1ccccc1	–	–	–	–	58	99
O=C(C[n+]1ccccc1)NNc1ccccc1	–	–	–	–	–	113.7
O=C1CCN(Cc2ccccc2)C=C1c1cccc(O)c1	–	–	–	–	·	–
Cc1cccc(Nc2nc(N)c([N+](=O)[O-])c(N3CC(C)CC(C)C3)n2)c1 (centres undefined)	–	–	?	–	–	105
CCOc1ccc(S(=O)(=O)NCCC(=O)NCCc2ccc(OCC)c(OCC)c2)cc1	–	–	–	–	–	–
COc1ccc(C(=O)Nc2ccccc2-c2nnn(CC(=O)Nc3ccc4c(c3)OCCO4)n2)cc1	–	–	–	–	–	–
CCn1cc(CN2CCC(n3nccc3NC(=O)c3ccccc3OC)CC2)cn1	–	–	–	–	–	–
COc1ccc(CNC(=O)Cc2csc(Nc3nc(=S)[nH]c4ccccc34)n2)cc1	–	–	–	–	–	–
O=C(CS(=O)(=O)c1ccccc1)Nc1nc(-c2ccc(F)cc2)cs1	–	–	–	–	–	–
COc1ccc(-c2sc3ccccc3c2C#CCCO)cc1	–	–	–	–	–	92
CCn1c(C)nc2cc(C(=O)N/N=C/c3cccc(O)c3O)ccc21	–	–	76	–	–	–
COCCNC(=O)CCn1nc(-c2ccc(C)cc2)ccc1=O	–	–	·	–	–	·
